Data from the array DNA melting data of Ke et al. (doi:10.1101/2024.01.08.574731).

Legend:
[1] = folding enthalpy; higher = less favourable; fluorescence melt of hairpins on a sequencing array, two-state fit; conditions: sodium 0.088 M
Outline: (§1)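 In 50 mM Na-HEPES pH 8.0 containing 25 mM NaCl, hairpins from the library on a sequenced MiSeq flow cell were imaged for Cy3 fluorescence at 2.5 °C steps up to 60 °C, with Cy3 and quencher oligos annealed. After normalisation to pre-quench Cy3 and to control constructs, two-state fits with bootstrapping gave melting temperature and folding enthalpy. Four replicates were combined by inverse-variance weighting, and fitted temperatures were shifted up by 9.35 °C to match UV melts.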

[2] = melting temperature; fluorescence melt of hairpins on a sequencing array, two-state fit, raised by 9.35 °C to match UV melts; conditions: sodium 0.088 M
Outline: as §1

Row | Sequence | folding enthalpy [1] [kcal/mol] | Tm [2] [°C]
1 | GGTACGTCGAAAGACACC (((..(((....)))))) | -9.89 | 33.3
2 | GGTACTCCGAAAGGAACC (((..(((....)))))) | -9.52 | 25.4
3 | GGTACTGCGAAAGCAACC (((..(((....)))))) | -9.7 | 28.8
4 | GGTACTGGAAACAGTACC (((((((....))))))) | -50.7 | 61.5
5 | GGTACTGGAAACAGTGTC (..((((....))))..) | -13.9 | 28.9
6 | GGTAGACCGAAAGGTACC (((..(((....)))))) | -19.8 | 38
7 | GGTAGACGAAAGTCCACC (((.(((....))).))) | -23.8 | 46.3
8 | GGTAGAGAAATCTACC ((((((....)))))) | -25.2 | 49.2
9 | GGTAGAGCGAAAGCTACC (((..(((....)))))) | -17.3 | 45.5
10 | GGTAGCACGAAAGTGACC (((..(((....)))))) | -13.9 | 32.2
11 | GGTAGCCGAAAGGCAACC (((.(((....))).))) | -23.8 | 57.9
12 | GGTAGCGAAAGCTATACC ((((((....)))..))) | -15.5 | 44
13 | GGTAGCGAAAGCTCCACC ((((((....)))..))) | -13.2 | 38.8
14 | GGTAGCGAAAGCTGAACC ((((((....)))..))) | -17.6 | 38.2
15 | GGTAGCGAAAGCTTACC ((((((....))).))) | -20.9 | 51.6
16 | GGTAGCGGAAACACTACC (((((.(....).))))) | -30.9 | 44.8
17 | GGTAGCGGAAACGCCACC (((.(((....))).))) | -24.8 | 48.3
18 | GGTAGCGGAAACGCTATC (.(((((....))))).) | -29.2 | 51.8
19 | GGTAGCGGAAACGTTACC ((((.((....)).)))) | -32.4 | 50.4
20 | GGTAGGCCGAAAGGCACC (((..(((....)))))) | -12 | 41.9
21 | GGTAGGGGAAACCCCACC (((.(((....))).))) | -23.7 | 46.2
22 | GGTAGGGGAAACCTTACC ((((.((....)).)))) | -30.5 | 44.1
23 | GGTAGGGGAAACTCTACC (((((.(....).))))) | -37.4 | 46

Row | Sequence | folding enthalpy [1] [kcal/mol] | Tm [2] [°C]
24 | GGTAGTGAAAACTACC ((((((....)))))) | -33.4 | 58.5
25 | GGTAGTGGAAACACCACC (((.(((....))).))) | -20.8 | 40
26 | GGTAGTGGAAACGTTACC ((((..(....)..)))) | -17.1 | 34.5
27 | GGTATACGAAAGTAAACC (((.(((....))).))) | -28.4 | 43.6
28 | GGTATCACGAAAGTGACC (((..(((....)))))) | -9.93 | 30
29 | GGTATCCCGAAAGGGACC (((..(((....)))))) | -9.73 | 34.8
30 | GGTATCCGAAAGGACACC (((.(((....))).))) | -25.2 | 47.5
31 | GGTATCGAAAGATCACC ((((((....))).))) | -21.9 | 35
32 | GGTATCGCGAAAGCGACC (((..(((....)))))) | -9.09 | 31.7
33 | GGTATCGGAAACAATACC (((((.(....).))))) | -34.9 | 31.6
34 | GGTATCGGAAACGACACC (((.(((....))).))) | -30.7 | 43.4
35 | GGTATGAAAATACC (((((....))))) | -20.9 | 47.5
36 | GGTATGCGAAAGCAAACC (((.(((....))).))) | -30.2 | 53
37 | GGTATGGGAAACCGTACC ((((.((....)).)))) | -38.5 | 50.5
38 | GGTATTACGAAAGTAACC (((..(((....)))))) | -13.4 | 27.5
39 | GGTATTCCGAAAGGAACC (((..(((....)))))) | -12.8 | 29.4
40 | GGTATTGGAAACAATGCC ((.((((....)))).)) | -37.1 | 47.7
41 | GGTATTGGAAACAGTACC ((((.((....)).)))) | -32.2 | 39.6
42 | GGTCAACCGAAAGGTACC (((..(((....)))))) | -15.9 | 35.1
43 | GGTCAACGAAAGTTACC (((.(((....)))))) | -20.6 | 38.2
44 | GGTCACCCGAAAGGGACC (((..(((....)))))) | -17.7 | 48.6
45 | GGTCACGAAAGTGCGACC ((((((....)))..))) | -17.7 | 40.8
46 | GGTCACGAAAGTGTTACC ((((((....)))..))) | -17.1 | 38.2

Row | Sequence | folding enthalpy [1] [kcal/mol] | Tm [2] [°C]
47 | GGTCACGGAAACGTAACC (((.(((....))).))) | -31.5 | 42.1
48 | GGTCAGAAATGACC (((((....))))) | -28.2 | 53.6
49 | GGTCAGCGAAAGCTCACC (((.(((....))).))) | -18.9 | 41.7
50 | GGTCAGGCGAAAGCCACC (((..(((....)))))) | -11.2 | 35.6
51 | GGTCAGGGAAACCTGATC (.(((((....))))).) | -27.2 | 48.5
52 | GGTCAGGGAAACTTGACC (((((.(....).))))) | -37.9 | 49.5
53 | GGTCATGGAAACATAACC (((.(((....))).))) | -18.5 | 31.6
54 | GGTCATGGAAACATGATC (.(((((....))))).) | -31.5 | 47
55 | GGTCCAGCGAAAGCTACC (((..(((....)))))) | -10.7 | 30.1
56 | GGTCCAGGAAACCAGACC ((((..(....)..)))) | -23.1 | 34.5
57 | GGTCCAGGAAACTGGATC (.(((((....))))).) | -32.1 | 49.7
58 | GGTCCAGGAAACTGGGTC (..((((....))))..) | -15.3 | 39.5
59 | GGTCCCACGAAAGTGACC (((..(((....)))))) | -15.8 | 36.8
60 | GGTCCCCGAAAGGGACC (((.(((....)))))) | -30.6 | 68.4
61 | GGTCCCGAAAGGGACACC ((((((....)))..))) | -8.21 | 54.5
62 | GGTCCCGAAAGGGCGACC ((((((....)))..))) | -14.3 | 46
63 | GGTCCCGAAAGGGGGACC ((((((....)))..))) | -25.4 | 59.2
64 | GGTCCCGAAAGGGTAACC ((((((....)))..))) | -18 | 42.2
65 | GGTCCCGAAAGGGTGACC ((((((....)))..))) | -19.6 | 48
66 | GGTCCCGCGAAAGCGACC (((..(((....)))))) | -11.3 | 37.7
67 | GGTCCCGGAAACGAGACC ((((.((....)).)))) | -32 | 49.6
68 | GGTCCCGGAAACGGAACC (((.(((....))).))) | -36 | 48
69 | GGTCCGGCGAAAGCCACC (((..(((....)))))) | -8.92 | 27.1

Row | Sequence | folding enthalpy [1] [kcal/mol] | Tm [2] [°C]
70 | GGTCCGGGAAACCGGATC (.(((((....))))).) | -24 | 58.9
71 | GGTCCTCGAAAGAGCACC (((.(((....))).))) | -27.1 | 38.5
72 | GGTCCTCGAAAGAGTACC (((.(((....))).))) | -31.1 | 43.4
73 | GGTCCTGAAAAGGACC ((((((....)))))) | -30.9 | 68.2
74 | GGTCCTGGAAACAGGGCC ((.((((....)))).)) | -46.3 | 60.8
75 | GGTCCTGGAAACGGGACC (((((.(....).))))) | -57.4 | 57.3
76 | GGTCGACGAAAGTCACC (((.(((....)))))) | -16.2 | 50.9
77 | GGTCGACGAAAGTCCACC (((.(((....))).))) | -25.6 | 43.9
78 | GGTCGAGGAAACTCAACC (((.(((....))).))) | -29.5 | 37
79 | GGTCGCCGAAAGGCAACC (((.(((....))).))) | -24.6 | 56.1
80 | GGTCGCGAAAGCGAAACC ((((((....)))..))) | -11.9 | 50
81 | GGTCGCGAAAGCGAACC ((((((....))).))) | -15.2 | 67.3
82 | GGTCGCGAAAGCGCACC ((((((....))).))) | -20.8 | 60.3
83 | GGTCGCGGAAACGCGATC (.(((((....))))).) | -17.6 | 63.7
84 | GGTCGGCGAAAGCCAACC (((.(((....))).))) | -21 | 55.3
85 | GGTCGGCGAAAGCCCACC (((.(((....))).))) | -21.7 | 46.9
86 | GGTCGGCGAAAGCCTACC (((.(((....))).))) | -25.9 | 53.5
87 | GGTCGGGGAAACTCGACC (((((.(....).))))) | -42.8 | 58
88 | GGTCGTCGAAAGACAACC (((.(((....))).))) | -26.1 | 48.9
89 | GGTCGTCGAAAGACACC (((.(((....)))))) | -22.1 | 52.1
90 | GGTCGTGGAAACACGGTC (..((((....))))..) | -15.8 | 41.4
91 | GGTCGTGGAAACATGGCC ((.(.((....)).).)) | -24 | 45.8
